Like-named read-outs stand apart in the source and are kept apart here.
Tests used:
precore mRNA and pgRNA = assay: Measurement of intracellular HBV RNA by real-time PCR; format: cell-based, hepatitis B virus; conditions: HepG2.2.15.7 cells; hit compound 16 10 µM, 38 and 39 30 µM; n = 3
Procedure, shortened: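 Total RNA from treated HepG2.2.15.7 cells was TRIzol-extracted and reverse-transcribed with DNase treatment. SYBR Green real-time PCR used primers PCP/BC1 for precore mRNA and PGP/BC1 for precore mRNA plus pgRNA, normalised to GAPDH. n = 3; Mann-Whitney U test, p < 0.05.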

[1] = no reference given; cited from earlier work
[2] = tested on: LHBs protein and HBc protein; assay: Western blot analysis of intracellular HBV proteins; format: cell-based, hepatitis B virus; conditions: HepG2.2.15.7 cells; hit compound 16 10 µM, 38 and 39 30 µM; n = 3
Procedure, shortened: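 Treated HepG2.2.15.7 cells were lysed in RIPA buffer and soluble protein was run on SDS-PAGE, then transferred to PVDF. Blots were blocked, then given primary antibodies (including rabbit polyclonal anti-HBc; β-actin as loading control) at 4 °C overnight and secondaries 1 h at room temperature. ECL detection; bands quantified by densitometry, n = 3.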

[3] = tested on: HBV-expressing HepG2.2.15.7 cells; format: cell-based; conditions: Hepatitis B virus
Procedure, shortened: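 HBV-producing HepG2.2.15.7 cells (derived from HepG2.2.15) were exposed to test compound at 0.1, 0.3, 1, 3, 10, 30 and 100 µM, […]. Enveloped Dane particles in the supernatant were captured by anti-HBs immunoprecipitation, and HBV DNA was then quantified by real-time PCR with S-gene primers/probe. Cell viability was read in parallel, n = 3. IC50 and CC50 were derived from dose curves.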

[4] = Cell viability of HepG2.2.15.7 cells; format: cell-based; conditions: human
Procedure, shortened: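 HepG2.2.15.7 cells (stable high-level HBV expression) seeded at 1.5 × 10^5 cells/well, grown overnight and PBS-washed. Fresh medium with compound (0.1, 0.3, 1, 3, 10, 30, 100 µM final; DMSO stocks) added for 48 h. Cell viability measured, n = 3; CC50 derived from the dose-response.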

IC50 ([3]; HepG2.2.15.7, read-out: IC50 (HBV DNA after the immunoprecipitation)): 18.6 µM | IC50 ([3]; HepG2.2.15.7, read-out: IC50 against HBV expressed in µg/mL): 2.8 µg/mL
Structure (SMILES): C=C[C@H]1C[N@@]2CC[C@H]1C[C@@H]2[C@@H](O)c1ccnc2ccc(OC)cc12 [Compound 39, quinidine]
pgRNA level compared to a control (precore mRNA and pgRNA): no significant difference | precore mRNA level compared to a control (precore mRNA and pgRNA): no significant difference | effective blood concentration for arrhythmia [1]: 2.3 to 5.0 µg/mL | HBc protein level (western blot) [2]: no significant differences | LHBs protein level (western blot) [2]: no significant differences | CC50 at 48 h [4]: 131 µM

Source: PMC12234697 (Scientific Reports, 2025)
